Assay results reported in ChEMBL document CHEMBL1649458, “Antibiotic resistance in Pseudomonas aeruginosa strains with increased mutation frequency due to inactivation of the DNA oxidative repair system” (2009).
Converted amounts (≈) assume the structure as drawn. The source made the active and inactive calls. The rule behind the calls is not given here.

How the values were obtained:
[1] = tested on: Pseudomonas aeruginosa; experiment: Antimicrobial activity against Pseudomonas aeruginosa PAO1 harboring DNA oxidative repair system mutT mutant gene selected in presence of ciprofloxacin by Etest; assay type: functional
Procedure, shortened: (§1)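 Resistant colonies picked from population-analysis plates (5% blood agar with twofold antibiotic dilutions) and passaged three times in antibiotic-free LB before Etest MIC determination. MIC is the mean of four colonies, two successive determinations per colony; PAO1 after tobramycin selection is the mean of two colonies.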

[2] = tested on: Pseudomonas aeruginosa; experiment: Antimicrobial activity against Pseudomonas aeruginosa PAO1 harboring DNA oxidative repair system mutM mutant gene selected in presence of tobramycin by Etest; assay type: functional; procedure, shortened: as §1
[3] = tested on: Pseudomonas aeruginosa; experiment: Antimicrobial activity against Pseudomonas aeruginosa PAO1 selected in presence of ciprofloxacin by Etest; assay type: functional; procedure, shortened: as §1
[4] = tested on: Pseudomonas aeruginosa; experiment: Antimicrobial activity against Pseudomonas aeruginosa PAO1 selected in presence of tobramycin by Etest; assay type: functional; procedure, shortened: as §1
[5] = tested on: Pseudomonas aeruginosa; experiment: Antimicrobial activity against Pseudomonas aeruginosa PAO1 harboring DNA oxidative repair system mutM mutant gene selected in presence of ciprofloxacin by Etest; assay type: functional; procedure, shortened: as §1
[6] = tested on: Pseudomonas aeruginosa; experiment: Antimicrobial activity against Pseudomonas aeruginosa PAO1 harboring DNA oxidative repair system mutT mutant gene selected in presence of tobramycin by Etest; assay type: functional; procedure, shortened: as §1
[7] = tested on: Pseudomonas aeruginosa; experiment: Antimicrobial activity against Pseudomonas aeruginosa PAO1 harboring DNA oxidative repair system mutY mutant gene selected in presence of tobramycin by Etest; assay type: functional; procedure, shortened: as §1
[8] = tested on: Pseudomonas aeruginosa; experiment: Antimicrobial activity against Pseudomonas aeruginosa PAO1 harboring DNA oxidative repair system mutY mutant gene selected in presence of ciprofloxacin by Etest; assay type: functional; procedure, shortened: as §1
[9] = tested on: Pseudomonas aeruginosa; experiment: Antimicrobial activity against Pseudomonas aeruginosa PAO1 by Etest; assay type: functional
Procedure, shortened: (§2)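 MICs by Etest per manufacturer's instructions on P. aeruginosa strains grown in LB; plates incubated at 37°C.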

[10] = tested on: Pseudomonas aeruginosa; experiment: Antimicrobial activity against Pseudomonas aeruginosa PAO1 harboring DNA oxidative repair system mutM mutant gene selected in presence of Ceftazidime by Etest; assay type: functional; procedure, shortened: as §1
[11] = tested on: Pseudomonas aeruginosa; experiment: Antimicrobial activity against Pseudomonas aeruginosa PAO1 assessed as microbial doubling time; assay type: functional
Procedure, shortened: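 Overnight LB cultures diluted to OD600 0.01 in LB and grown at 37°C. OD600 read every 20 min until stationary phase. OD600 plotted against time on a semilog scale, and doubling time taken from the slope of the straight exponential-phase segment. Value is the mean of three separate cultures ± standard deviation.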

[12] = tested on: Pseudomonas aeruginosa; experiment: Antimicrobial activity against Pseudomonas aeruginosa PAO1 harboring DNA oxidative repair system deltamutT::Gm mutant gene by Etest; assay type: functional; procedure, shortened: as §2
[13] = tested on: Pseudomonas aeruginosa; experiment: Antimicrobial activity against Pseudomonas aeruginosa PAO1 harboring DNA oxidative repair system deltamutY::Gm mutant gene assessed as doubling time; assay type: functional
Procedure, shortened: (§3)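 Overnight LB cultures adjusted to OD600 0.01 and grown at 37°C; OD600 read every 20 min to stationary phase. Doubling time taken from the slope of the exponential phase on a semilog plot; mean ± SD of three individual cultures.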

[14] = tested on: Pseudomonas aeruginosa; experiment: Antimicrobial activity against Pseudomonas aeruginosa PAO1 harboring DNA oxidative repair system deltamutY::Gm mutant gene by Etest; assay type: functional; procedure, shortened: as §2
[15] = tested on: Pseudomonas aeruginosa; experiment: Antimicrobial activity against Pseudomonas aeruginosa PAO1 harboring DNA oxidative repair system mutT mutant gene selected in presence of Ceftazidime by Etest; assay type: functional; procedure, shortened: as §1
[16] = tested on: Pseudomonas aeruginosa; experiment: Antimicrobial activity against Pseudomonas aeruginosa PAO1 harboring DNA oxidative repair system mutT mutant gene complemented with wild type DNA oxidative repair system mutT gene; assay type: functional, organism-based
[17] = tested on: Pseudomonas aeruginosa; experiment: Antimicrobial activity against Pseudomonas aeruginosa PAO1 harboring DNA oxidative repair system deltamutM::Gm mutant gene assessed as doubling time; assay type: functional; procedure, shortened: as §3
[18] = tested on: Pseudomonas aeruginosa; experiment: Antimicrobial activity against Pseudomonas aeruginosa PAO1 harboring DNA oxidative repair system deltamutT::Gm mutant gene assessed as doubling time; assay type: functional; procedure, shortened: as §3
[19] = tested on: Pseudomonas aeruginosa; experiment: Antimicrobial activity against Pseudomonas aeruginosa PAO1 harboring DNA oxidative repair system […] mutant gene complemented with wild type DNA oxidative repair system mutY gene; assay type: functional, organism-based
[20] = tested on: Pseudomonas aeruginosa; experiment: Antimicrobial activity against Pseudomonas aeruginosa PAO1 harboring DNA oxidative repair system mutY mutant gene selected in presence of Ceftazidime by Etest; assay type: functional; procedure, shortened: as §1
[21] = tested on: Pseudomonas aeruginosa; experiment: Antimicrobial activity against Pseudomonas aeruginosa PAO1 harboring DNA oxidative repair system deltamutM::Gm mutant gene by Etest; assay type: functional; procedure, shortened: as §2
[22] = tested on: Pseudomonas aeruginosa; experiment: Antimicrobial activity against Pseudomonas aeruginosa PAO1 selected in presence of Ceftazidime by Etest; assay type: functional; procedure, shortened: as §1
[23] = tested on: Pseudomonas aeruginosa; experiment: Antimicrobial activity against Pseudomonas aeruginosa PAO1 harboring DNA oxidative repair system mutY mutant gene complemented with wild type DNA oxidative repair system mutY gene; assay type: functional, organism-based
[24] = tested on: Pseudomonas aeruginosa; experiment: Selectivity ratio of MIC for Pseudomonas aeruginosa PAO1 harboring DNA oxidative repair system mutT mutant gene selected in presence of tobramycin to MIC for Pseudomonas aeruginosa PAO1 harboring DNA oxidative repair system mutT mutant gene; assay type: functional
[25] = tested on: Pseudomonas aeruginosa; experiment: Selectivity ratio of MIC for Pseudomonas aeruginosa PAO1 harboring DNA oxidative repair system mutY mutant gene selected in presence of tobramycin to MIC for Pseudomonas aeruginosa PAO1 harboring DNA oxidative repair system mutY mutant gene; assay type: functional

SMILES | MIC [1] [mg/L] | MIC [2] [mg/L] | MIC [3] [mg/L] | MIC [4] [mg/L] | MIC [5] [mg/L] | MIC [6] [mg/L] | MIC [7] [mg/L] | MIC [8] [mg/L] | MIC [9] [mg/L] | MIC [10] [mg/L] | Time [11] [min] | MIC [12] [mg/L] | Time [13] [min] | MIC [14] [mg/L] | MIC [15] [mg/L] | Time [17] [min] | Time [18] [min] | Activity [19] | MIC [20] [mg/L] | MIC [21] [mg/L] | further results
CN(C)[C@@H]1C(O)=C(C(N)=O)C(=O)[C@@]2(O)C(O)=C3C(=O)c4c(O)cccc4[C@@](C)(O)[C@H]3C[C@@H]12 [TETRACYCLINE] | 256 | 18 | 256 | 10 | 256 | 4.25 | 5.5 | 256 |  |  |  |  |  |  |  |  |  |  |  |  | 
NC[C@H]1O[C@H](O[C@H]2[C@H](O)[C@@H](O[C@H]3O[C@H](CO)[C@@H](O)[C@H](N)[C@H]3O)[C@H](N)C[C@@H]2N)[C@H](N)C[C@@H]1O [TOBRAMYCIN] | 1.25 | 3.5 | 1.06 | 6 | 1.19 | 0.9 | 3.75 | 1.37 | 1.5 (≈ 3.21 µM) | 2 | 26 | 1.5 (≈ 3.21 µM) | 25.7 | 1.5 (≈ 3.21 µM) | 2 | 27.3 | 27.7 | Active | 2 | 1.5 (≈ 3.21 µM) | Activity [16]: Active; MIC [22]: 1.75 mg/L; Activity [23]: Active
C[C@H]1[C@H](NC(=O)/C(=N\OC(C)(C)C(=O)O)c2csc(N)n2)C(=O)N1S(=O)(=O)O [AZTREONAM] |  |  |  |  |  |  |  |  | 1.5 (≈ 3.44 µM) |  | 26 | 1.5 (≈ 3.44 µM) | 25.7 | 1 (≈ 2.3 µM) |  | 27.3 | 27.7 | Active |  | 1.5 (≈ 3.44 µM) | Activity [23]: Active
CCN1CCN(C(=O)N[C@@H](C(=O)N[C@@H]2C(=O)N3[C@@H]2SC(C)(C)[C@@H]3C(=O)O)c2ccccc2)C(=O)C1=O [PIPERACILLIN] |  |  |  |  |  |  |  |  | 2 (≈ 3.86 µM) |  | 26 | 2 (≈ 3.86 µM) | 25.7 | 2 (≈ 3.86 µM) |  | 27.3 | 27.7 | Active |  | 2 (≈ 3.86 µM) | Activity [23]: Active
O=C(N[C@H](CO)[C@H](O)c1ccc([N+](=O)[O-])cc1)C(Cl)Cl [CHLORAMPHENICOL] | 256 | 56 | 256 | 28 | 256 | 20 | 86 | 256 |  |  |  |  |  |  |  |  |  |  |  |  | fold change (FC) [24]: 3; fold change (FC) [25]: 2
CC(C)(O/N=C(\C(=O)N[C@@H]1C(=O)N2C(C(=O)[O-])=C(C[n+]3ccccc3)CS[C@H]12)c1csc(N)n1)C(=O)O [CEFTAZIDIME] | 0.44 | 0.63 | 0.44 | 0.5 | 0.44 | 0.38 | 0.69 | 0.47 | 2 (≈ 3.66 µM) | 26 | 26 | 2 (≈ 3.66 µM) | 25.7 | 1.5 (≈ 2.74 µM) | 18 | 27.3 | 27.7 |  | 18 | 1.5 (≈ 2.74 µM) | MIC [22]: 20 mg/L
O=C(O)c1cn(C2CC2)c2cc(N3CCNCC3)c(F)cc2c1=O [CIPROFLOXACIN] | 0.75 | 0.11 | 0.75 | 0.32 | 0.88 | 0.08 | 0.16 | 0.75 | 0.19 (≈ 0.573 µM) | 0.13 | 26 |  | 25.7 | 0.19 (≈ 0.573 µM) | 0.16 | 27.3 | 27.7 |  | 0.17 | 0.19 (≈ 0.573 µM) | 
